Compound activity: PubChem BioAssay, several laboratories
Most compounds without a hit are left out; they make up all but 1.8% or so of the library.
B2AR ag: activates human beta-2 adrenergic receptor causing internalization | 0.43% of 340,000 active | Am2.2-beta2AR cells, FAP receptor internalization, flow cytometry | P07550 | response, % (concentration not given with the values);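 active = response above a set limit, near 3 SD of response in nonfluorescent compounds, cut at about 42% in these data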
Target sequence (P07550 whole entry, looked up): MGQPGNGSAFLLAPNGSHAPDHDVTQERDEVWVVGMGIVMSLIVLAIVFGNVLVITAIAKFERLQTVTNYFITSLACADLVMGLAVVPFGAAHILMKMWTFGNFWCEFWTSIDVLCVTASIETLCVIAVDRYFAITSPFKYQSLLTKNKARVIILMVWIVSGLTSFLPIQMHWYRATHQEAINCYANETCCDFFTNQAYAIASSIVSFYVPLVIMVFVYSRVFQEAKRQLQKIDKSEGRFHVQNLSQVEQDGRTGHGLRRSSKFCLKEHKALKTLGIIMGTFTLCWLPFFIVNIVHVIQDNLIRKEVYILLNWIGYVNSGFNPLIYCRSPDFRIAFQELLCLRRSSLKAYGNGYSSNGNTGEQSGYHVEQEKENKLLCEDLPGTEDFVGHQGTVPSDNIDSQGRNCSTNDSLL
CXCR6 inh: inhibitors of human CXCR6 receptor; CHO-K1 PathHunter CXCR6 beta-arrestin, luminescence; inhibition, % at 20 µM; 0.36% of 360,000 active; in the data active = inhibition above about 34%, passing the limit was not always enough;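 also: antagonist mode with CXCL16 agonist at 10 nM final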
CCR6 antag: CCR6 (human) receptor antagonism; CHO-K1 CCR6 PathHunter beta-arrestin, luminescence, CCL20-stimulated; inhibition, % at 20 µM; 0.49% of 340,000 active; AID 493098;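 active = compounds whose inhibition of the agonist-driven luminescence signal at 20 µM reaches about 50%, limit read from the data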;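 also: cells stimulated with CCL20 at 14 nM final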
EBI2 block: blocks human EBI2 receptor beta-arrestin signaling. EBI2 beta-arrestin recruitment, luminescence, 7a,25-OHC stimulated. inhibition, % at 5 µM. 0.81% of 360,000 active. AID 651636; in the data active = inhibition above about 38%;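 also: enzyme fragment complementation signal reports receptor beta-arrestin coupling in cells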
APJ ag: APJ receptor agonism; P35414; CHO-K1 APJ PathHunter beta-arrestin, luminescence; 0% DMSO wells, 100% apelin; activation, % at 20 µM; 0.11% of 330,000 active; AID 2520;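 active = activation more than six SD over the plate average, tested at 20 µM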
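system = engineered CHO-K1 APJ arrestin reporter cells | input = 1000 cells per well | timing = overnight seeding, 90 min compound at 25 °C, 1 h detection | measured by = enzyme-fragment complementation luminescence | read-out = beta-arrestin recruitment to APJ as agonist activity, luminescent signal | control set = negative DMSO alone, positive Apelin-13 at 10 nM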
APJ antag: blocks the human apelin receptor APJ. 0.32% of 330,000 active. inhibition, % at 20 µM. CHO-K1 APJ beta-arrestin complementation, luminescence. AID 2521;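 active = inhibition above about 40% at 20 µM, limit read from the data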;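 also: cells challenged with 10 nM apelin-13 agonist together with compound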
APJ antag confirm: APJ receptor antagonism confirmation; 66% of 950 active; shares compounds with APJ antag; APJ beta-arrestin recruitment, luminescence, antagonist mode; inhibition, % at 20 µM; in the data active = inhibition above about 50%
Beta2AR ag CP1: agonists of human beta-2 adrenergic receptor | shares compounds with B2AR ag | Am2.2-beta2AR cells, FAP surface receptor, flow cytometry; hits give low values | percent response (surface receptor), % at 10 µM | 25% of 1,100 active;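 active = surface receptor percent response at or below 58%, roughly 3 SD from nonfluorescent compounds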
FAP fluor counter: counter-screen for beta-2AR agonists: fluorescence in Am2.2 cells; shares compounds with B2AR ag; FAP fluorogen flow cytometry, fluorescence counterscreen; hits give low values; calls only at 10 µM; 1,100 tested, under 10 active; AID 588765;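 active = percent response below a set limit in fluorescence channel 1 and below 50% in channel 8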
CXCR6 confirm: confirmation of human CXCR6 receptor antagonists; shares compounds with CXCR6 inh; CHO-K1 CXCR6 PathHunter beta-arrestin, luminescence; inhibition, % at 20 µM; 65% of 700 active;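 active = mean inhibition over four retests above 40%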;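 also: receptor stimulated with 10 nM CXCL16 agonist; beta-galactosidase fragment complementation upon beta-arrestin recruitment to receptor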
Large screens that a line does not name were inactive (follow-up assays come after a bar, where shown).

CCCCNC(=S)NNC(=O)CCn1nc(C)c(Br)c1C	APJ antag 64 | APJ antag confirm 125
Cn1c(=O)[nH]c(=O)c2c1nc(Sc1nc3ccccc3s1)n2Cc1ccccc1	CXCR6 inh 52, CCR6 antag 68, APJ antag 54 | APJ antag confirm inactive | CXCR6 confirm 54
CC(C)Cn1nc(NS(=O)(=O)c2ccccc2)c2cc3ccccc3nc21	none | Beta2AR ag CP1 inactive | FAP fluor counter inactive
CCCCCCCCCCn1c2c(c(=N)c3c1CCC3)CCC2	none
C/C(=N\NC(=O)C(C)Oc1ccc([N+](=O)[O-])cc1)c1ccccn1 (configuration not stated)	CXCR6 inh 74, CCR6 antag 77, APJ antag 56 | APJ antag confirm 73 | CXCR6 confirm 90
CCOC(=O)N(C)c1c(CC)nc2c(OCc3ccccc3C)cccn12	none (no result: B2AR ag, CCR6 antag, APJ ag, APJ antag)
CCOC(=O)C1=C(C)Nc2ccccc2N=C1NC(=O)C1CCN(C(=O)c2ccccc2C)CC1	none
CCn1c(Cl)c(C=O)s/c1=N\S(=O)(=O)c1ccccc1	B2AR ag 115, CXCR6 inh 89, CCR6 antag 105, APJ antag 96 | APJ antag confirm 105 | CXCR6 confirm 105
N#CC(c1ccccc1O)N1N=C(c2ccccc2)CC1c1ccccc1 (configuration not stated)	CCR6 antag 54, APJ antag 67 | APJ antag confirm inactive
Cc1ccc(NS(=O)(=O)c2cccc(C(=O)N3CCN(C(=O)c4ccco4)CC3)c2)cc1	none
COc1ccc(-c2cc(NC=O)c3ncc(-c4ccc(OC)c(OC)c4)n3c2)cc1	none (no result: B2AR ag, CCR6 antag, APJ ag, APJ antag)
S=C(N/N=C/c1ccccc1)N1CCOCC1	CXCR6 inh 41, CCR6 antag 68, APJ antag 48 | APJ antag confirm 72 | CXCR6 confirm 75
C[C@@]12C(C[C@H](O)[C@@]34C[C@@H](CCC13)[C@@H](CO)C4=O)[C@](C)(C(=O)O)CC[C@@H]2O (some centres not stated)	none (no result: B2AR ag, CCR6 antag, APJ ag, APJ antag)
CCOC(=O)c1sc2nc(OCc3cccnc3)cc(C)c2c1N	none (no result: B2AR ag, CCR6 antag, APJ ag, APJ antag)
c1cn2c(-c3ccc(N4CCOCC4)cc3)cncc2n1	none (no result: B2AR ag, CCR6 antag, APJ ag, APJ antag)
Nc1c(-c2ccc(C(F)(F)F)cc2)nc2ncccn12	none (no result: B2AR ag, CXCR6 inh, CCR6 antag, APJ ag, APJ antag)
COc1ccc(C)cc1S(=O)(=O)N1CCCC(N2CCN(c3ccccc3)CC2)C1 (configuration not stated)	none (no result: B2AR ag, CCR6 antag, APJ ag, APJ antag)
CC(=O)Nc1cccc(C(=O)OCC(=O)c2ccc(S(=O)(=O)N3CCCCC3)cc2)c1	CXCR6 inh 42, CCR6 antag 54, APJ antag 49 | APJ antag confirm 71 | CXCR6 confirm inactive
Cc1cccc(NC(=S)NNc2ncc(C(F)(F)F)cc2Cl)c1	CXCR6 inh 52, CCR6 antag 91, APJ antag 54 | APJ antag confirm 89 | CXCR6 confirm 53
CCOc1ccc(Nc2ccc([N+](=O)[O-])c3nonc23)cc1	CXCR6 inh 59, CCR6 antag 56, APJ antag 52 | APJ antag confirm 89 | CXCR6 confirm 43
CC1N(C(=O)N2CCOCC2)CCN1S(=O)(=O)c1cccc(C(F)(F)F)c1 (configuration not stated)	none
CCOC(=O)C1CCCN(c2c(C(=O)c3ccccc3)cnc3ccc(OC)cc23)C1 (configuration not stated)	CXCR6 inh 70, CCR6 antag 83, APJ antag 58 | APJ antag confirm 96 | CXCR6 confirm 69
O=C(COC(=O)c1ccc(Br)o1)c1ccc(S(=O)(=O)N2CCCCC2)cc1	CXCR6 inh 44, CCR6 antag 64, APJ antag 68 | APJ antag confirm 90
Cc1ccc(S(=O)(=O)Nc2ccc(O)c3cccnc23)cc1	none | Beta2AR ag CP1 inactive | FAP fluor counter inactive
O=C(N/N=C/c1ccncc1)C1CC1(c1ccccc1)c1ccccc1 (configuration not stated)	none
COCc1cc(=O)[nH]c(Nc2nc3ccc(C)cc3o2)n1	CXCR6 inh 46, APJ antag 52 | APJ antag confirm 54 | CXCR6 confirm 47
COc1ccc(CC(=O)OCC(=O)c2ccc(S(=O)(=O)N3CCCCC3)cc2)cc1	CXCR6 inh 48, CCR6 antag 65, APJ antag 71 | APJ antag confirm 70 | CXCR6 confirm inactive
CN(C)c1ccc(-c2noc(C3CCN(S(=O)(=O)c4ccc(C(=O)O)cc4)CC3)n2)cc1	none
COc1ccc(NC(=O)/C(Cl)=C(/Cl)S(=O)Cc2ccccc2)cn1 (configuration not stated)	B2AR ag 50, CXCR6 inh 81, CCR6 antag 90, EBI2 block 79, APJ antag 86 | APJ antag confirm 100 | CXCR6 confirm 88
Cn1c(=O)c(C(=S)NC(=O)C2CC2)c(N)n(Cc2ccccc2)c1=O	APJ antag 42 (no result: B2AR ag, CXCR6 inh, CCR6 antag, EBI2 block) | APJ antag confirm 72
CCCCCC1CCC(c2n[nH]c(=S)n2C)CC1 (configuration not stated)	APJ antag 41 | APJ antag confirm 78 | Beta2AR ag CP1 inactive | FAP fluor counter inactive
CC(C)[C@H](NC(=O)c1ccccc1)C(=O)OCC(=O)c1ccc(S(=O)(=O)N2CCCCC2)cc1	CXCR6 inh 44, CCR6 antag 54, APJ antag 47 | APJ antag confirm inactive | CXCR6 confirm inactive
CCOC(=O)C1=C(N)N(c2ccccc2Oc2ccccc2)C(=O)C1	none
NNc1nc(-c2ccccc2)cc(-c2ccccc2O)n1	CXCR6 inh 79, CCR6 antag 85, APJ antag 57 | APJ antag confirm 143 | CXCR6 confirm 84
O=C(Nc1c(C(=O)N2CCCCC2)cnn1-c1ccccc1)c1ccccc1F	APJ antag 62 | APJ antag confirm inactive
Cc1cccc(C)c1OCC(O)CNS(=O)(=O)c1ccccc1C(=O)N1CCOCC1 (configuration not stated)	none (no result: APJ ag, APJ antag)
COc1cc(C2C(C#N)=C(N)Oc3n[nH]c(-c4cccnc4)c32)cc(Br)c1O (configuration not stated)	CXCR6 inh 46, CCR6 antag 65, APJ antag 56 | APJ antag confirm 75 | CXCR6 confirm 52
